The source of these data is ChEMBL document CHEMBL1955829, “Synthesis and biological evaluation of 4β-sulphonamido and 4β-[(4'-sulphonamido)benzamide]podophyllotoxins as DNA topoisomerase-IIα and apoptosis inducing agents” (2012).

Molecules are shown by their SMILES. Activity calls are given as the source filed them. No cut-off for these calls is given here.

In test [1] the test system is COLO 205. As to the kind of experiment: Up-regulation of topoisomerase 2alpha in human COLO205 cells at 4 uM after 24 hrs by Western blotting analysis in presence of HDAC inhibitor, trichostatin A. The class given is functional, cell-based. A digest of the protocol: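 Colo-205 cells exposed 24 h to test agent plus TSA, each at 4 µM. Western blot of lysates probed for topo-IIα, with β-actin as loading control.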

Test [2] deals with COLO 205. Kind of test: Cell cycle arrest in human COLO205 cells assessed as accumulation at S phase at 4 uM after 24 hrs by FACS analysis (reference value: 8.91%). Format: functional. A digest of the protocol:
(§1)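 Colo-205 cells seeded at […] per 60 mm dish and treated 24 h at 4 µM; TSA arm used TSA at 4 µM for 12 h. Cells trypsinised, fixed in ice-cold 70% ethanol 30 min at 4 °C, RNase 1 mg/mL 30 min at 37 °C, then propidium iodide/citrate/Triton stain. DNA content of 20,000 events read by flow cytometry; phase percentages from histograms.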

The test system of test [3] is COLO 205. Kind of test: Induction of apoptosis in human COLO205 cells assessed as up-regulation of p21 at 4 uM after 24 hrs by Western blotting analysis. The class given is functional, cell-based. A digest of the protocol:
(§2)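 Colo-205 cells treated 24 h at 4 µM and lysed in ice-cold RIPA with protease inhibitors and NaF. Protein measured by Bradford; 50 µg per lane run on 12% SDS-PAGE and transferred to PVDF. Membrane blocked 2 h, primary antibody (topo-IIα/β, p21, p16, pro-caspase-3, NF-kB p65) overnight at 4 °C, HRP secondary 1:2000 for 1 h, chemiluminescence detection; β-actin as loading control. Reduced procaspase-3 taken as caspase-3 activation.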

The subject of test [4] is COLO 205. As to the kind of experiment: Induction of apoptosis in human COLO205 cells assessed as up-regulation of NF-kappaB at 4 uM after 24 hrs by Western blotting analysis. Format: functional, cell-based. A digest of the protocol:
as §2

Test [5] deals with DNA topoisomerase 2-beta (Homo sapiens) (UniProt Q02880). As to the kind of experiment: Inhibition of topoisomerase 2beta in human in COLO205 cells assessed as induction of double-strand DNA breaks at 4 uM after 24 hrs by gamma-H2AX staining-based Western blotting analysis. The class given is cell-based. The settings on record: COLO 205. A digest of the protocol: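 Colo-205 cells treated 24 h at 4 µM. Double-strand breaks detected with anti-phospho-Ser139 H2AX antibody, both by immunofluorescence staining and by Western blot, with β-actin as loading control.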

The subject of test [6] is COLO 205. Kind of test: Cell cycle arrest in human COLO205 cells assessed as accumulation at G2/M phase at 4 uM after 24 hrs by FACS analysis (reference value: 25.92%). Format: functional. A digest of the protocol: as §1
Test [7] relates to COLO 205. Kind of test: Cytotoxicity against human COLO205 cells at 4 uM after 24 hrs by MTT assay. The class given is functional, cell-based. A digest of the protocol: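 Colo-205 cells plated at 10,000 per well, left overnight, then exposed 24 h at 2, 4 or 8 µM. MTT added for 2 h at 37 °C, formazan dissolved in extraction buffer, and optical density read at 570 nm against untreated cells.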

The test system of test [8] is COLO 205. Kind of test: Induction of apoptosis in human COLO205 cells assessed as down regulation of Bcl-2 at 4 uM after 24 hrs by ELISA. Format: functional, cell-based. A digest of the protocol:
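Colo-205 cells treated 24 h at 4 µM, with etoposide and camptothecin as controls. Lysates added to Bcl2-antibody-coated wells, followed by a biotin-conjugated anti-human Bcl2 monoclonal antibody, in a Bcl2 ELISA.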

In test [9] the test system is COLO 205. Kind of test: Cell cycle arrest in human COLO205 cells assessed as accumulation at G1 phase at 4 uM after 24 hrs by FACS analysis (reference value: 60.89%). The class given is functional. A digest of the protocol:
as §1

In test [10] the target is DNA topoisomerase 2-beta (Mus musculus) (UniProt Q64511). Kind of test: Inhibition of topoisomerase 2beta in mouse embryonic fibroblasts after 1.5 hrs by comet assay. The settings on record: concentration not given here.
Test [11] concerns A2780. As to the kind of experiment: Growth inhibition of human A2780 cells after 48 hrs by sulforhodamine B assay. The note with it: A2780, 48 h. The class given is functional. A digest of the protocol: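 Cells grown in DMEM with 10% FBS and 2 mM L-glutamine, plated at densities set by doubling time, and held 24 h before dosing. Exposure was 48 h to 0.1, 1, 10 and 100 µM in triplicate wells. Cells fixed with cold TCA (final 10%) 60 min at 4 °C and stained with 0.4% SRB 20 min. Bound dye eluted in 10 mM Tris base and read at 540 nm (690 nm reference). GI50 is the concentration giving 50% reduction in net protein gain versus control; values are the mean of three determinations.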

Test [12] concerns COLO 205. Kind of test: Down regulation of topoisomerase 2beta in human COLO205 cells at 4 uM after 24 hrs by Western blotting analysis. The class given is functional, cell-based. A digest of the protocol:
as §2

Test [13] has as its system COLO 205. As to the kind of experiment: Down regulation of topoisomerase 2alpha in human COLO205 cells at 4 uM after 24 hrs by Western blotting analysis. The class given is functional, cell-based. A digest of the protocol:
as §2

DNA topoisomerase 2-beta (Homo sapiens), sequence (Q02880 whole entry): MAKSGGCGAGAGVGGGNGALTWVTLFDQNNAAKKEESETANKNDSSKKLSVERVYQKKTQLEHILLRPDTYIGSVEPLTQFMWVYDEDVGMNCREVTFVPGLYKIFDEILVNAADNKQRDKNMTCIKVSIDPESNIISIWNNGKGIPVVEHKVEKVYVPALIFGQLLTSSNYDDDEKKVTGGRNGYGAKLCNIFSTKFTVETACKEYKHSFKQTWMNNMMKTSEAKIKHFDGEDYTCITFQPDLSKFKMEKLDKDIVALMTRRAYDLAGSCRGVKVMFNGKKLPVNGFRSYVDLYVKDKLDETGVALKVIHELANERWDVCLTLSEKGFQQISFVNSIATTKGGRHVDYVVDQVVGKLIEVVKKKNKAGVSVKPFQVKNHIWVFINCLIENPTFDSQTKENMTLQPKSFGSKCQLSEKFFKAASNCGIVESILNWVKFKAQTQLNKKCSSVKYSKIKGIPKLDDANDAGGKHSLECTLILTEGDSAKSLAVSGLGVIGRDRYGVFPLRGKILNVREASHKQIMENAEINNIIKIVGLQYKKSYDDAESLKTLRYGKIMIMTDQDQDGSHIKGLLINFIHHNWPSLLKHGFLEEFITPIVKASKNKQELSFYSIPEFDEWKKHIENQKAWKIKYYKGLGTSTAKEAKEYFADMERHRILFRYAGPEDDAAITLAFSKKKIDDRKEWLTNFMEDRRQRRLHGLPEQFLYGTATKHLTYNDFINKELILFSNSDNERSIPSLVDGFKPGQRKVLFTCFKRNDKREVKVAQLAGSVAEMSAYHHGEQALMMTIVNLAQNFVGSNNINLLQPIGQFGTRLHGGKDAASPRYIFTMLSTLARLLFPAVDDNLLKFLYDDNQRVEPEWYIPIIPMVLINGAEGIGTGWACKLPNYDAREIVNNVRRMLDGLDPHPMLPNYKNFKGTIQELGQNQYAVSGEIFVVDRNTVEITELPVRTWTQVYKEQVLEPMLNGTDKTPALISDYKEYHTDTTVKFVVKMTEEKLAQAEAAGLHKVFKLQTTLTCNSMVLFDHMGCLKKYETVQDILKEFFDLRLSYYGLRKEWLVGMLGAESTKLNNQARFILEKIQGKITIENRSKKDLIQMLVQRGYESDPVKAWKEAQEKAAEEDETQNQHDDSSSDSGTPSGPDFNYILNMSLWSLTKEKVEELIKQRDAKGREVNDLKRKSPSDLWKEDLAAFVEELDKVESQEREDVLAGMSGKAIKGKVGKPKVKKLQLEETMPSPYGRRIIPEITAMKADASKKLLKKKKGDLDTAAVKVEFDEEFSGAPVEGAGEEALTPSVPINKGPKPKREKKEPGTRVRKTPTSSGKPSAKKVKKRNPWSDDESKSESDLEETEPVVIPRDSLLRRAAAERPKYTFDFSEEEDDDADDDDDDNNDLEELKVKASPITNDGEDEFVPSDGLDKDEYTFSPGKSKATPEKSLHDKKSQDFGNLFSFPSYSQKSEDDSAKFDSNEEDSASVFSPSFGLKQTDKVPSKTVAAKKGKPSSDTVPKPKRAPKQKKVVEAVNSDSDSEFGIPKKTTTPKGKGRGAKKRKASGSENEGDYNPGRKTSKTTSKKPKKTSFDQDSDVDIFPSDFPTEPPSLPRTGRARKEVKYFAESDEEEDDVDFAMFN
DNA topoisomerase 2-beta (Mus musculus), sequence (Q64511 whole entry): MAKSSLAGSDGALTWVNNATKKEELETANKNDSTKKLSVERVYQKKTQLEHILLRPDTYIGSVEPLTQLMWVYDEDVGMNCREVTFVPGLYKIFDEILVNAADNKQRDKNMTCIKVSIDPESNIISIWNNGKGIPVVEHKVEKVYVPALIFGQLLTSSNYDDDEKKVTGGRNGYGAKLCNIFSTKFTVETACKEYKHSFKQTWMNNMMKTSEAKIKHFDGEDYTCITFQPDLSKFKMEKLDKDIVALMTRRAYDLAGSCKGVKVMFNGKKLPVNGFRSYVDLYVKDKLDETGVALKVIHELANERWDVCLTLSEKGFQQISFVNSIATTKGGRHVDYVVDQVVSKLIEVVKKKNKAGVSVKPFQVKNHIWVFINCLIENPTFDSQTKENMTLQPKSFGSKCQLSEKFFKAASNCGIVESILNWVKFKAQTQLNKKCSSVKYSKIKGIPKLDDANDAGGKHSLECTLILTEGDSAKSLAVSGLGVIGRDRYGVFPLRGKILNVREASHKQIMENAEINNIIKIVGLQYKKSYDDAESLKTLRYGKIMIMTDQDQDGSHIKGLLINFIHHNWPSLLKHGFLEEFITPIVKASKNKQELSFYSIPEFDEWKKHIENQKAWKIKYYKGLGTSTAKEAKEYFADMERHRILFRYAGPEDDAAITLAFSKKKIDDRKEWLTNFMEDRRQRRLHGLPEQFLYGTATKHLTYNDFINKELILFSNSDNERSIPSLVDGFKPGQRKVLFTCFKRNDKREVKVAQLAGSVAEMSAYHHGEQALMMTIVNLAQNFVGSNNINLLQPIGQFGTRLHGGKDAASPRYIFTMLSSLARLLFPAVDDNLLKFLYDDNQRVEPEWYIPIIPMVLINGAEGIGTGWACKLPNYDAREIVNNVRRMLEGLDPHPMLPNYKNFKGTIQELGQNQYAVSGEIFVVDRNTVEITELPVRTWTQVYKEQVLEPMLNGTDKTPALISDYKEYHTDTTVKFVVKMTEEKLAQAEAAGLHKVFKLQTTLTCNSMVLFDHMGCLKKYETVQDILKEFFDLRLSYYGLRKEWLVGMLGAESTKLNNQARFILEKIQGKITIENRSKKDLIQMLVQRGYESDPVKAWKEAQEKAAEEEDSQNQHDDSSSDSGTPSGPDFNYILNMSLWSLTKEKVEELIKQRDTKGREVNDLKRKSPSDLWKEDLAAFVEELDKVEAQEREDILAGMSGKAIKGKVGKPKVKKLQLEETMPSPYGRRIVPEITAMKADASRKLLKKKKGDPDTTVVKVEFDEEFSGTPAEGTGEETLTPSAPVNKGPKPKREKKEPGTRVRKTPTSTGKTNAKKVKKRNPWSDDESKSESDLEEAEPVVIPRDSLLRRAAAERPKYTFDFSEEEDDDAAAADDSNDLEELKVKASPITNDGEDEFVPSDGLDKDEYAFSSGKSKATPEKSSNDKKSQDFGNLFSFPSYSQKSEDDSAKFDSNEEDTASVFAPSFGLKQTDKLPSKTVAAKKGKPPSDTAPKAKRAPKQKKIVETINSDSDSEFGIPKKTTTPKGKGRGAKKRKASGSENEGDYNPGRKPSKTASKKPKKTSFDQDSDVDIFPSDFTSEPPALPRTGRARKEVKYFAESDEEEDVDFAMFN

Consider `COc1cc([C@@H]2c3cc4c(cc3[C@@H](O[C@@H]3O[C@@H]5CO[C@@H](C)O[C@H]5[C@H](O)[C@H]3O)[C@H]3COC(=O)[C@H]23)OCO4)cc(OC)c1O` [ETOPOSIDE], for which the result in test [1], in test [3], in test [4], in [7], in [8] and in [12] was Active. For the same compound, the “Percentage of cells in S phase” value in test [2] amounted to 6.97%. In addition, in test [5], the inhibition entry was “Active”. Also, the “Percentage of cells in G2/M phase” value in test [6] is given as 74.27%. The Activity in test [9] came to 12.82%. This compound returned an inhibition in [10] of 100%. This compound had a GI50 in [11] of 1310 nM.

Consider `COC(=O)c1sccc1S(=O)(=O)N[C@@H]1c2cc3c(cc2[C@@H](c2cc(OC)c(OC)c(OC)c2)[C@H]2C(=O)OC[C@@H]21)OCO3`, for which the outcome in test [1], in test [3], in [4], in test [13], in test [7] and in test [8] was Active. In addition, the “Percentage of cells in S phase” value in [2] turned out to be 8.16%. Further, the inhibition in test [5] was 50%. In [6], the “Percentage of cells in G2/M phase” value is recorded as 40.57%. Further, in [9], the Activity is listed as 27.43%. This compound came in with a 50% growth inhibitory concentration (GI50) in [11] of 50 nM.
